In general, Tmax refers to the time at which the peak concentration occurs. For orientation: Cmax means the maximum level reached in the sampled fluid or tissue. The term AUC(0-t) denotes exposure summed from dosing to a finite time, without extrapolation to infinity. Read a high AUC(0-t) as high exposure.

Data on 3 compounds can be found in ChEMBL document CHEMBL3351584, “Binding mode and potency of N-indolyloxopyridinyl-4-aminopropanyl-based inhibitors targeting Trypanosoma cruzi CYP51” (J Med Chem, 2014).

Common to all, as to type: ADME, organism-based
A short description of series [1]: Tmax in Swiss Webster mouse at 25 mg/kg, po administered as single dose by LC-MS/MS method. The arrangement: dose 25 mg/kg, route oral. The following applies: in vivo. Summed up: (§1)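 Eight-week-old female Swiss Webster mice (n = 3 per compound) given one oral gavage dose of 25 mg/kg, formulated at 5 mg/mL in 20% Kolliphor/80% water. Plasma sampled at about 0.25, 0.5, 1, 2, 4, 6, 8, 12 and 24 h, precipitated with 5× v/v acetonitrile, filtered 0.2 μm and quantified by LC–MS/MS. Parameters calculated from plasma concentration–time curves, averaged over three mice.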

Series [2] in a line: Cmax in Swiss Webster mouse at 25 mg/kg, po administered as single dose by LC-MS/MS method. The arrangement: dose 25 mg/kg, route oral. The following applies: in vivo. The method, boiled down: as §1
The nature of series [3]: AUClast in Swiss Webster mouse at 25 mg/kg, po administered as single dose by LC-MS/MS method. On the set-up: dose 25 mg/kg, route oral, time 0 - last. The following applies: plasma. Summed up: as §1
In another series the test system is Mus musculus. Kind of series: Volume of distribution in Swiss Webster mouse at 25 mg/kg, po administered as single dose by LC-MS/MS method. The arrangement: dose 25 mg/kg, route oral. The following applies: in vivo. The method, boiled down: as §1
The species entered for the next series is Homo sapiens. In words: Volume of distribution in human. The following applies: in vivo.

For `O=C(N[C@H](Cc1c[nH]c2ccccc12)C(=O)Nc1ccncc1)c1ccc(N2CCN(c3cc(Cl)cc(Cl)c3)CC2)cc1F`, in series [1], the Tmax is 4.67 h. Besides, the highest concentration (Cmax) in series [2] was 1850 nM. The area under the curve AUC(0-t) in series [3] was 22.5 µM·h. The compound also came in with a Vd with Mus musculus of 3.97 L/kg.

In the case of `Cc1ccc(Cl)cc1N1CCN(c2ccc(C(=O)N[C@H](Cc3c[nH]c4ccccc34)C(=O)Nc3ccncc3)c(F)c2)CC1`, in series [1], the Tmax was determined as 3.33 h. For the same compound, the peak level in series [2] (Cmax) was 1800 nM. The compound also returned an AUC(0-t) in series [3] of 19 µM·h. The compound further came in with a Vd in the series on Mus musculus of 3.44 L/kg.

In the series listed under Homo sapiens, `CC[C@@H]([C@H](C)O)n1ncn(-c2ccc(N3CCN(c4ccc(OC[C@@H]5CO[C@@](Cn6cncn6)(c6ccc(F)cc6F)C5)cc4)CC3)cc2)c1=O` [POSACONAZOLE] gave a Vd of 5 L/kg.
